Shown are actives, neighbours in structure and some others; about 4.1% of the full set was active somewhere.
Autophagy mod: alters autophagy in cells; AID 463193; 190,000 compounds, 0.98% hits; MEF GFP-LC3 puncta imaging; test concentration mostly 10 µM; calls only at 10 µM (by protocol);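 active = percentage of spot-positive cells more than 3 SD above its plate mean, without a fluorescence outlier flag or 80% toxicity; inconclusive = no clear call, values can overlap the other calls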;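 also: spot-positive cell cutoff set from DMSO-treated cells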
Dynein cargo inh: dynein cargo transport inhibition | z-score, hits read low | 220,000 compounds, 0.47% hits | 3617.4 mouse cells, GR-EGFP nuclear translocation imaging; test concentration mostly 20 µM; stimulated with dexamethasone, 1 µM; stronger effect = lower value;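 active = plate z-score of nuclear minus cytoplasmic receptor signal below a set negative limit, without overly bright fluorescence or cell loss, cut at about -3.5 in these data, passing the limit was not always enough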;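 also: z-score of nuclear minus cytoplasmic ring GR-EGFP intensity difference per well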
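Buffer or medium: tet-free, stripped-serum medium; reagent: dexamethasone at 1.0 µM final, 30 min; incubation: 48 h induction, 1 h compound, 30 min dex at 37 °C; measured by: formaldehyde fixation, Hoechst nuclear stain, 10x automated fluorescence imaging; read-out: nuclear-to-cytoplasmic GR-EGFP distribution per well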
Cl transport mod: modulates chloride dependent transport by human KCC2; Q9H2X9; KCC2 cells, thallium flux FluoZin-2 fluorescence; B-score of Tl+ flux slope (higher = more flux/activation; lower = inhibition) at 10 µM; 190,000 compounds, 2.2% hits;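 active = thallium flux slope and its plate-corrected score both differing from the plate sample mean at a set confidence after two filtering rounds, in either direction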;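 also: slope of fluorescence scaled to starting intensity during 10 to 20 s after thallium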
Target sequence (Q9H2X9 whole entry, looked up): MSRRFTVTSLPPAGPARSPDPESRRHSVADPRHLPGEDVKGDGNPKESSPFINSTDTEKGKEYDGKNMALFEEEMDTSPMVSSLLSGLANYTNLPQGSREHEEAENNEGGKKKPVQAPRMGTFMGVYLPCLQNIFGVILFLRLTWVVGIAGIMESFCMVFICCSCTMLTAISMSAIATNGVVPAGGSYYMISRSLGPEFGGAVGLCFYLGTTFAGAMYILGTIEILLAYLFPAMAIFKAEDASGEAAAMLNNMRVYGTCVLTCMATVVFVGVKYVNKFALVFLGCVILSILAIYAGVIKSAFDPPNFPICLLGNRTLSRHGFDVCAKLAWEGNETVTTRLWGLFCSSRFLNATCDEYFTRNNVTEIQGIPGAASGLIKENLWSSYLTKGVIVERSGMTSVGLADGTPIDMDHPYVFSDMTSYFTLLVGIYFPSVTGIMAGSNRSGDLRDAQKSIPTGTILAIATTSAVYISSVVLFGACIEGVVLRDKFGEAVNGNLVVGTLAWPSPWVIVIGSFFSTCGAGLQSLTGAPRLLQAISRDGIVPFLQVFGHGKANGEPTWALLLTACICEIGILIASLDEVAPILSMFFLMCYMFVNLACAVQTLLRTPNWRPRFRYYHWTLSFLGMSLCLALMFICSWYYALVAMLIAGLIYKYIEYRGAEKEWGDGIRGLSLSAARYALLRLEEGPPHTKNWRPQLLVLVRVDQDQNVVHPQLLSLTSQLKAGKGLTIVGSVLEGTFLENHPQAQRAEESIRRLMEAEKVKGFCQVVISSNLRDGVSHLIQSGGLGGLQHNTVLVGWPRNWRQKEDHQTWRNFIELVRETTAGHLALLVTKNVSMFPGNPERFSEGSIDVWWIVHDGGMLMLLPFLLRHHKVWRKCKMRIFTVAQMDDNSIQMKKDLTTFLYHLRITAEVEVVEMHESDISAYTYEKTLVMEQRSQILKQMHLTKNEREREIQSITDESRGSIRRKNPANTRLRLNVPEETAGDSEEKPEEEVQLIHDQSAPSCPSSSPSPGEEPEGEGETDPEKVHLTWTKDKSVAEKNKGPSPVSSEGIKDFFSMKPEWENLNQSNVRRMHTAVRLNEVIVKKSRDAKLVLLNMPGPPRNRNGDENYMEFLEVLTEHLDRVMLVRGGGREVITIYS
ROMK primary: modulates human ROMK potassium channel activity | B-score at 10 µM | AID 1918 | 130,000 compounds, 2% hits | P48048 | Tet-inducible ROMK, thallium flux fluorescence; actives lie on both sides;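 active = signal ratio slope over the read window, or its plate-corrected B-score, at least 3 SD from the plate mean, either direction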;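 also: B-score of the F/F0 ratio slope over 7 to 12 s after thallium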
Redox H2O2 prof: compounds producing H2O2 with reducing agent – biochemical, NIH compound library profiling, artefact control for MLSCN library redox annotation, primary screen; DTT-dependent redox cycling H2O2, phenol red/HRP absorbance; 100% = 100 µM peroxide control, 0% = buffer; activation, % at 10 µM; 200,000 compounds, 0.03% hits;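 active = activation of at least 50% relative to the plate's high and low controls in the primary single-dose screen; inactive = activation below 50%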;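 also: compound incubated with DTT at 0.8 mM final as the reducing agent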
KCC2 secondary: KCC2 (human) modulation, secondary assay; shares compounds with Cl transport mod; HEK293-KCC2, thallium flux, FluoZin2 fluorescence; stronger effect = higher value; normalised thallium flux (F/F0 slope) at 10 µM; 3,700 compounds, 15% hits;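 active = thallium flux slope above the same plate's solvent-only control mean plus 3 SD; inconclusive = the two replicate wells disagree; inactive = no significant difference from solvent-only control wells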
KCC2 bumet counter: thallium flux despite bumetanide block in KCC2 cells, secondary assay 3. shares compounds with Cl transport mod. HEK293-KCC2 + bumetanide/ouabain, thallium flux FluoZin2; stronger effect = higher value. normalized thallium flux at 10 µM. 3,700 compounds, 49% hits. AID 1714;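 active = thallium entry rate above the same plate's blocked-transporter control wells by more than 3 SD; inconclusive = the two repeat wells disagree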;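 also: raw slope of fluorescence over initial fluorescence between 10 and 20 s after thallium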
KCC2 sec2: confirmation of human KCC2 transport modulators | normalized thallium flux at 10 µM | AID 1715 | shares compounds with Cl transport mod | HEK293-KCC2, thallium flux FluoZin2 fluorescence; actives lie on both sides; F/F0 rise rate, 10–20 s post-thallium | 3,700 compounds, 23% hits;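 active = thallium flux slope more than 3 SD above or below the plate's solvent-only control mean, mostly below; inconclusive = the two repeat wells disagreed; inactive = no significant shift from solvent-only controls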;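 also: raw slope with 0.1% DMSO as baseline and bumetanide as block control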
HEK293 Tl flux: counter-screen for KCC2 modulators: effect in parental HEK293 cells | shares compounds with Cl transport mod | thallium flux FluoZin2, ouabain; baseline-ratio fluorescence slope, 10–20 s after thallium | thallium flux rate (normalised fluorescence) at 10 µM | 3,700 compounds, 46% hits;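 active = thallium flux rate significantly above the same plate's solvent-only control wells, beyond their mean plus 3 SD; inconclusive = the two replicate wells gave conflicting results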
KCC2 ouabain: modulates human KCC2 on retest with ouabain; shares compounds with Cl transport mod; HEK293-KCC2, thallium flux FluoZin2 fluorescence; bidirectional: low = inhibitor, high = activator; raw Tl+ flux slope (below DMSO = inhibition, above = activation) at 10 µM; 3,700 compounds, 48% hits;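 active = thallium flux slope beyond 3 SD from same-plate DMSO control mean in most replicates, usually higher, sometimes lower; inconclusive = repeat tests gave conflicting results; inactive = no significant difference from controls in most replicates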;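 also: slope of initial-normalized fluorescence between seconds 10 and 20 after thallium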
HEK counter2: counter-screen for KCC2 modulators: effect in parental HEK293 cells | shares compounds with Cl transport mod | thallium flux FluoZin-2 fluorescence slope | thallium flux slope at 10 µM | 3,700 compounds, 33% hits | AID 1718;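 active = thallium flux slope above the same plate's solvent-control mean plus 3 SD in both duplicate wells; inconclusive = duplicate wells that disagreed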;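 also: run without ouabain in cells lacking the KCC2 cotransporter; slope of fluorescence scaled to its starting value between 10 and 20 s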
* = called active by the depositor; i = inactive; u = inconclusive; x = no result shown.

SMILES	Autophagy mod	Dynein cargo inh	Cl transport mod	ROMK primary	Redox H2O2 prof	KCC2 secondary	KCC2 bumet counter	KCC2 sec2	HEK293 Tl flux	KCC2 ouabain	HEK counter2
CCc1cc2cc3c(cc2nc1SCC(=O)Nc1nnc(C)s1)OCCO3	i	0.595	x	x	-1.9	x	x	x	x	x	x
CC(=O)c1c(N2CCN(C)CC2)nc(=S)n(-c2cc(C)ccc2C)c1C	i	0.138	0.875	-0.165	0.4	x	x	x	x	x	x
Cc1ccc(C)n1NC(=O)c1ccccc1	i	-0.608	-5.84*	x	8.8	0.00843	u	0.0335	0.00791	0.0217	0.0107
NC(=S)n1[nH]c(-c2ccc([N+](=O)[O-])cc2)c(N=Nc2ccc(O)cc2)c1=O	i	-0.558	x	0.00681	1.5	x	x	x	x	x	x
C=CCc1c(C)nc2ccc(C(=O)OCC)cc2c1Cl	i	-0.272	0.118	-0.117	-1.2	x	x	x	x	x	x
Cc1c(NC(=O)CN2c3ccccc3CC2C)c(=O)n(-c2ccccc2)n1C (stereo unspecified)	i	0.0442	1.16	-0.471	5.7	x	x	x	x	x	x
O=C(CSc1nnc(Cc2ccccc2)n1-c1ccc(F)cc1)N1CCOCC1	i	-0.118	0.86	x	0.1	x	x	x	x	x	x
O=C(NCCC1=CCCCC1)c1cc(-c2ccncc2)nc2ccccc12	i	1.47	0.625	-0.741	-0.2	x	x	x	x	x	x
CCCCCn1c(=S)[nH]c2ncccc2c1=O	x	-0.397	56.6*	x	2.4	0.0379*	0.12*	0.0465*	u	0.0938*	0.036*
O=C(COc1ccccc1)NC(=S)Nc1ccc(Br)cn1	x	0.417	85*	x	x	0.00708	0.045*	0.0484*	0.0532*	0.0519*	0.0409*
CCN1C(=O)CS/C1=N\S(=O)(=O)c1ccc(Cl)cc1	i	0.394	0.41	0.201	-2.0	x	x	x	x	x	x
CCOc1ccc(N2CC(C(=O)Nc3c(C)n(C)n(-c4ccccc4)c3=O)CC2=O)cc1 (stereo unspecified)	i	-0.579	-4.98*	0.0945	0.1	0.00869	0.00696	0.0277	0.00664	0.0208	0.00886
CCc1ccc(-c2nc(CS(=O)CC(=O)O)c(C)o2)cc1 (stereo unspecified)	x	-1.09	1.55	x	x	x	x	x	x	x	x
O=C(NC(=S)NN1CCCCC1c1cccnc1)c1ccc(Cl)cc1Cl (stereo unspecified)	x	0.579	9.07*	x	x	0.0124*	0.0212*	0.0346	0.0118*	u	u
Cc1onc(-c2c(Cl)cccc2Cl)c1C(=O)NC(=S)N1CCOCC1	x	0.168	8.58*	x	x	0.011*	0.0186*	0.029	0.0119*	u	0.00989
CC(C)C(NC(=O)C1CCCCC1)C(=O)NCCc1ccccc1 (stereo unspecified)	i	0.261	-0.6	0.66	-0.5	x	x	x	x	x	x
O=C(NCC1CCCN(C(=O)c2cccnc2)C1)c1ccc(-c2ccccc2)cc1 (stereo unspecified)	i	-0.913	-7.6*	0.86	-0.3	0.00902	0.00701	0.0271*	0.00449	0.0161*	0.0115
CC1(C(=O)O)CCC(C(=O)N2CCCCC2)C1(C)C (stereo unspecified)	i	-0.53	1.09	1.03	-0.4	x	x	x	x	x	x
COc1ccccc1NC(=O)CN1C(=O)NC(CC(C)C)C1=O (stereo unspecified)	i	-0.186	-5*	x	0.4	0.0112	0.00715	0.0348	0.00411	0.0201	0.0115
CC1CCN(C(=O)CSc2ccc(-c3ccccc3)nn2)CC1	i	-0.751	-3.16*	0.128	-0.2	u	0.00673	0.0311	0.00755	0.0158*	0.0109
CCn1c(=N)n(CC(O)COc2cccc(C)c2)c2ccccc21 (stereo unspecified)	i	-0.178	-1.33	-3.21	0.6	x	x	x	x	x	x
C=CCNC(=S)N/N=C(\C)c1cccc(OC)c1	i	-0.816	4.86*	-0.679	-0.8	0.0126*	0.0426*	0.0317	0.015*	0.0255	0.0119*
CCOC(=O)c1cc2c(=O)[nH]ccc2nc1C	i	-0.381	12.7*	x	2.2	0.0106	u	0.0292	0.00738	0.0329	0.0103
Oc1ccc(N=Nc2ccc3c(c2)OCCO3)c2cccnc12	i	-0.705	24*	1.41	0.4	0.0106	0.0374*	0.0327	0.0608*	0.0391*	0.0145*
CN1c2ccccc2C(O)=C(C(=S)Nc2ccc(Cl)cc2)S1(=O)=O	i	1.24	x	x	1.6	0.00651	0.0212*	0.0349	0.0173*	u	0.0214*
SMILES	Autophagy mod	Dynein cargo inh	Cl transport mod	ROMK primary	Redox H2O2 prof	KCC2 secondary	KCC2 bumet counter	KCC2 sec2	HEK293 Tl flux	KCC2 ouabain	HEK counter2
COCCCNc1nc2ccccc2nc1NS(=O)(=O)c1ccc(C)cc1C	x	-0.901	-0.523	x	x	x	x	x	x	x	x
COc1ccc(OC)c(/C(O)=C/C(=O)C(=O)Nc2cc(C)ccc2OC)c1	i	-1.04	4.01*	1.09	0.0	0.00583	0.0224*	0.0359	0.0157*	0.0272*	0.0176*
COc1ccc(S(=O)(=O)NCCOc2ccccc2)cc1-n1cnnn1	i	-0.152	-3.8*	0.326	0.4	0.00777	u	0.0249*	0.00723	0.0169*	0.00974
CC(=O)c1cccc(NC(=O)Nc2ccc(C(=O)N3CCOCC3)cc2)c1	i	-0.144	-3.1*	0.907	-0.3	0.00892	0.00655	0.0339	0.00773	0.0209	0.0107
CCC(=O)Nc1ccc(C(=O)CSc2nnc(-c3ccc(NS(=O)(=O)CC)cc3)o2)cc1OC	x	-0.354	0.103	x	x	x	x	x	x	x	x
CNC(=S)N/N=C(\C)c1cccc(C(F)(F)F)c1	i	-0.612	4.23*	-0.375	-1.8	u	0.0328*	0.0363	0.0127*	u	0.012*
O=C(NNc1nc(-c2ccccc2)cs1)c1ccccc1	i	-1.05	-5.89*	x	1.8	0.0106	u	0.025*	0.00804	0.0145*	0.0111
CC1Cc2cc(/C=C3/SC(=S)NC3=O)ccc2O1 (stereo unspecified)	x	0.359	80.5*	0.45	x	u	0.115*	0.0502*	0.0649*	0.0874*	0.0509*
Cc1cccc(N2CCN(C(=O)Cn3ccc4ccccc4c3=O)CC2)c1C	i	0.194	-4.48*	x	2.5	0.00702	0.00414	0.0226*	0.00694	0.0158*	0.00975

Screens (PubChem BioAssay)
